Test results published in ChEMBL document CHEMBL1140930 (J Med Chem, 2009).

Key:
[1] = Antiproliferative activity against human KB/HeLa cells by XTT assay; assay type: functional, cell-based
Method in brief: (§1)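 XTT metabolic read-out. Cells seeded at 1 × 10³–8 × 10⁴ cells/well for logarithmic growth and exposed to graded concentrations for 48 h. At least two replicates. IC50 from nonlinear regression of dose-response curves. LT12/MDR: rat LT12 with ectopic human MDR-1. L1210/VCR: MDR-1 expressing, MRP-1 negative.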

[2] = system: SK-OV-3; experiment: Antiproliferative activity against human SKOV3 cells by XTT assay; assay type: functional, cell-based
Method in brief: (§2)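 XTT metabolic-activity read-out of proliferation. Cells were seeded at 1 × 10³-8 × 10⁴ cells/well for logarithmic growth and exposed to a range of compound concentrations for 48 h. IC50 came from nonlinear regression of dose-response curves, with at least two replicates. The P388/Adr subline was doxorubicin-selected with elevated MDR-1.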

[3] = system: SF-268; experiment: Antiproliferative activity against human SF268 cells by XTT assay; assay type: functional, cell-based; method in brief: as §1
[4] = system: NCI-H460; experiment: Antiproliferative activity against human NCI-H460 cells by XTT assay; assay type: functional, cell-based; method in brief: as §1
[5] = system: RKO; experiment: Antiproliferative activity against human RKO cells by XTT assay; assay type: functional, cell-based
Method in brief: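 RKO colon cells with ecdysone-inducible p27Kip1. Day 1: plated with or without 3 µM ponasterone A for 24 h, giving G1 arrest when induced (2 × 10⁴ cells/well induced; 6 × 10³ not induced). Day 2: compound added (DMSO control) for 48 h at 37 °C, then standard XTT. At least duplicate. IC50 by nonlinear regression.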

[6] = system: RKO; experiment: Antiproliferative activity against human RKO cells containing ecdysone-inducible expression vector of p27kipl by XTT assay; assay type: functional, cell-based
Method in brief: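 RKO cells carried an ecdysone-inducible p27Kip1 vector and were tested with and without induction. On day 1 they were plated with or without 3 µM ponasterone A, which gives G1 arrest, at 2 × 10⁴ cells/well induced or 6 × 10³ not induced, then held 24 h at 37 °C. Compound was then added for 48 h at 37 °C, followed by a standard XTT assay. IC50 came from nonlinear regression, n ≥ 2.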

[7] = Antiproliferative activity against rat LT12 cells after 48 hrs by XTT assay; assay type: functional, cell-based; settings: LT12, 48 h; method in brief: as §2
[8] = Antiproliferative activity against rat LT12 cells ectopic expression of human MDR1 after 48 hrs by XTT assay; assay type: functional, cell-based; settings: LT12, 48 h; method in brief: as §1
[9] = system: L1210; experiment: Antiproliferative activity against mouse L1210 cells after 48 hrs by XTT assay; assay type: functional, cell-based; settings: L1210, 48 h; method in brief: as §2
[10] = system: L1210; experiment: Antiproliferative activity against vincristine-resistance MRP1 negative mouse L1210 cells expressing human MDR1 after 48 hrs by XTT assay; assay type: functional, cell-based; settings: L1210, 48 h; method in brief: as §1
[11] = system: P388; experiment: Antiproliferative activity against mouse P388 cells after 48 hrs by XTT assay; assay type: functional, cell-based; settings: P388, 48 h; method in brief: as §2
[12] = system: P388; experiment: Antiproliferative activity against doxorubicin-resistant mouse P388 cells expressing MDR1 protein after 48 hrs by XTT assay; assay type: functional, cell-based; settings: P388, 48 h; method in brief: as §2
[13] = Cell cycle arrest in human KB/HeLa cells assessed as G2/M phase accumulation after 24 hrs by FACS analysis; assay type: functional, cell-based
Method in brief: (§3)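 Subconfluent KB/HeLa cells exposed to a range of compound concentrations for 24 h at 37 °C, then detached and fixed in 70% ethanol. DNA stained with propidium iodide after RNase digestion and measured by flow cytometry. Cell-cycle phase fractions taken from cell cycle analysis software. At least two replicates.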

[14] = Cell cycle arrest in human KB/HeLa cells assessed as S phase accumulation at 0.1 nM after 24 hrs by FACS analysis; assay type: functional, cell-based; method in brief: as §3
[15] = Cell cycle arrest in human KB/HeLa cells assessed as G2/M phase accumulation at 0.1 nM after 24 hrs by FACS analysis; assay type: functional, cell-based; method in brief: as §3
[16] = Cell cycle arrest in human KB/HeLa cells assessed as G1 phase accumulation at 0.1 nM after 24 hrs by FACS analysis; assay type: functional, cell-based; method in brief: as §3
[17] = Cell cycle arrest in human KB/HeLa cells assessed as S phase accumulation at 0.3 nM after 24 hrs by FACS analysis; assay type: functional, cell-based; method in brief: as §3
[18] = Cell cycle arrest in human KB/HeLa cells assessed as G2/M phase accumulation at 0.3 nM after 24 hrs by FACS analysis; assay type: functional, cell-based; method in brief: as §3
[19] = Cell cycle arrest in human KB/HeLa cells assessed as G1 phase accumulation at 0.3 nM after 24 hrs by FACS analysis; assay type: functional, cell-based; method in brief: as §3
[20] = Cell cycle arrest in human KB/HeLa cells assessed as S phase accumulation at 1 nM after 24 hrs by FACS analysis; assay type: functional, cell-based; method in brief: as §3
[21] = Cell cycle arrest in human KB/HeLa cells assessed as G2/M phase accumulation at 1 nM after 24 hrs by FACS analysis; assay type: functional, cell-based; method in brief: as §3
[22] = Cell cycle arrest in human KB/HeLa cells assessed as G1 phase accumulation at 1 nM after 24 hrs by FACS analysis; assay type: functional, cell-based; method in brief: as §3
[23] = Cell cycle arrest in human KB/HeLa cells assessed as S phase accumulation at 3.16 nM after 24 hrs by FACS analysis; assay type: functional, cell-based; method in brief: as §3
[24] = Cell cycle arrest in human KB/HeLa cells assessed as G2/M phase accumulation at 3.16 nM after 24 hrs by FACS analysis; assay type: functional, cell-based; method in brief: as §3
[25] = Cell cycle arrest in human KB/HeLa cells assessed as G1 phase accumulation at 3.16 nM after 24 hrs by FACS analysis; assay type: functional, cell-based; method in brief: as §3
[26] = Cell cycle arrest in human KB/HeLa cells assessed as S phase accumulation at 10 nM after 24 hrs by FACS analysis; assay type: functional, cell-based; method in brief: as §3
[27] = Cell cycle arrest in human KB/HeLa cells assessed as G2/M phase accumulation at 10 nM after 24 hrs by FACS analysis; assay type: functional, cell-based; method in brief: as §3
[28] = Cell cycle arrest in human KB/HeLa cells assessed as G1 phase accumulation at 10 nM after 24 hrs by FACS analysis; assay type: functional, cell-based; method in brief: as §3
[29] = Cell cycle arrest in human KB/HeLa cells assessed as S phase accumulation at 31.6 nM after 24 hrs by FACS analysis; assay type: functional, cell-based; method in brief: as §3
[30] = Cell cycle arrest in human KB/HeLa cells assessed as G2/M phase accumulation at 31.6 nM after 24 hrs by FACS analysis; assay type: functional, cell-based; method in brief: as §3
[31] = Cell cycle arrest in human KB/HeLa cells assessed as G1 phase accumulation at 31.6 nM after 24 hrs by FACS analysis; assay type: functional, cell-based; method in brief: as §3
[32] = Cell cycle arrest in human KB/HeLa cells assessed as S phase accumulation at 100 nM after 24 hrs by FACS analysis; assay type: functional, cell-based; method in brief: as §3
[33] = Cell cycle arrest in human KB/HeLa cells assessed as G2/M phase accumulation at 100 nM after 24 hrs by FACS analysis; assay type: functional, cell-based; method in brief: as §3
[34] = Cell cycle arrest in human KB/HeLa cells assessed as G1 phase accumulation at 100 nM after 24 hrs by FACS analysis; assay type: functional, cell-based; method in brief: as §3
[35] = Cell cycle arrest in human KB/HeLa cells assessed as S phase accumulation at 316 nM after 24 hrs by FACS analysis; assay type: functional, cell-based; method in brief: as §3
[36] = Cell cycle arrest in human KB/HeLa cells assessed as G2/M phase accumulation at 316 nM after 24 hrs by FACS analysis; assay type: functional, cell-based; method in brief: as §3
[37] = Cell cycle arrest in human KB/HeLa cells assessed as G1 phase accumulation at 316 nM after 24 hrs by FACS analysis; assay type: functional, cell-based; method in brief: as §3
[38] = Cell cycle arrest in human KB/HeLa cells assessed as S phase accumulation at 1000 nM after 24 hrs by FACS analysis; assay type: functional, cell-based; method in brief: as §3
[39] = Cell cycle arrest in human KB/HeLa cells assessed as G2/M phase accumulation at 1000 nM after 24 hrs by FACS analysis; assay type: functional, cell-based; method in brief: as §3
[40] = Cell cycle arrest in human KB/HeLa cells assessed as G1 phase accumulation at 1000 nM after 24 hrs by FACS analysis; assay type: functional, cell-based; method in brief: as §3
[41] = target: T1, Tubulin (Sus scrofa, UniProt P02554+P02550); experiment: Displacement of [3H]Colchicine from pig biotinylated tubulin after 2 hrs by SPA; assay type: protein assay
[42] = target: T1, Tubulin; experiment: Displacement of [3H]paclitaxel from pig biotinylated tubulin after 2 hrs by SPA; assay type: protein assay
[43] = system: K562; experiment: Antiproliferative activity against human K562 cells after 48 hrs; assay type: functional, cell-based; settings: K562, 48 h
Method in brief: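 K562 cells (RPMI 1640, 10% FBS, 37 °C, 5% CO2) plated at 2 × 10⁵ cells/mL. Compounds dissolved in DMSO/methanol 1:1, vehicle 0.5%. Cells counted in a Neubauer chamber after 48 h and expressed as % of untreated control. Triplicate wells, three experiments. IC50 from nonlinear regression.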

[44] = target: T1, Tubulin; experiment: Inhibition of pig brain tubulin polymerization after 30 mins by turbidimetric assay
Method in brief: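 Microtubule protein from porcine brain (80–90% tubulin, 10–20% MAPs), purified by two disassembly/reassembly cycles. Assay buffer: 20 mM PIPES pH 6.8, 80 mM NaCl, 0.5 mM MgCl2, 1 mM EGTA, 1 mM DTT. Protein at 1.2 mg/mL with 0.6 mM GTP final, 1% DMSO final, 37 °C.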

Compound: COc1ccc(C(=O)C=C2c3ccccc3C(=O)c3ccccc32)cc1
- IC50 [1]: 60 nM
- IC50 [2]: 60 nM
- IC50 [3]: 60 nM
- IC50 [4]: 70 nM
- IC50 [5]: 80 nM
- IC50 [6]: > 9000 nM
- IC50 [7]: 50 nM
- IC50 [8]: 50 nM
- IC50 [9]: 50 nM
- IC50 [10]: 50 nM
- IC50 [11]: 40 nM
- IC50 [12]: 50 nM
- EC50 [13]: 90 nM
- Activity [14]: 26.1%
- Activity [15]: 13.2%
- Activity [16]: 60.7%
- Activity [17]: 27.1%
- Activity [18]: 10.8%
- Activity [19]: 62.1%
- Activity [20]: 26.1%
- Activity [21]: 11.6%
- Activity [22]: 62.3%
- Activity [23]: 26.2%
- Activity [24]: 11.8%
- Activity [25]: 62%
- Activity [26]: 26%
- Activity [27]: 11.3%
- Activity [28]: 62.7%
- Activity [29]: 34.1%
- Activity [30]: 8.4%
- Activity [31]: 57.5%
- Activity [32]: 16.7%
- Activity [33]: 74.9%
- Activity [34]: 8.4%
- Activity [35]: 6.2%
- Activity [36]: 92.8%
- Activity [37]: 1%
- Activity [38]: 9.2%
- Activity [39]: 88.5%
- Activity [40]: 2.3%
- IC50 [41]: 400 nM
- IC50 [42]: > 100000 nM
- IC50 [43]: 70 nM
- IC50 [44]: 520 nM

Compound: COc1ccc(C(=O)C=C2c3ccccc3C(=O)c3ccccc32)cc1OC
- IC50 [1]: 1080 nM
- IC50 [3]: 2700 nM
- IC50 [4]: 1400 nM
- IC50 [5]: 510 nM
- IC50 [6]: > 9000 nM
- IC50 [7]: 370 nM
- IC50 [8]: 440 nM
- IC50 [9]: 970 nM
- IC50 [10]: 970 nM
- IC50 [11]: 900 nM
- IC50 [12]: 1100 nM
- IC50 [43]: 1300 nM
- IC50 [44]: 6000 nM

Compound: COc1cc2c(c(OC)c1OC)-c1ccc(OC)c(=O)cc1[C@@H](NC(C)=O)CC2 [COLCHICINE]
- IC50 [1]: 10 nM
- IC50 [2]: 10 nM
- IC50 [3]: 10 nM
- IC50 [4]: 10 nM
- IC50 [5]: 10 nM
- IC50 [6]: > 3000 nM
- EC50 [13]: 14 nM
- Activity [17]: 26.6%
- Activity [18]: 10.1%
- Activity [19]: 63.3%
- Activity [20]: 25.4%
- Activity [21]: 10%
- Activity [22]: 64.7%
- Activity [23]: 25.1%
- Activity [25]: 64.3%
- Activity [26]: 35.7%
- Activity [27]: 32.1%
- Activity [28]: 32.2%
- Activity [29]: 11.9%
- Activity [30]: 87.6%
- Activity [31]: 0.5%
- Activity [32]: 5.1%
- Activity [33]: 94.7%
- Activity [34]: 0.3%
- Activity [35]: 5.2%
- Activity [36]: 94.5%
- Activity [37]: 0.3%
